# Measured values as given in PubChem BioAssay.
# Values without a mark were called inactive. Calls of active or inactive are those of the source.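 How the source made its calls, unless noted: active means growth inhibition above 25% in both replicates, a cutoff set 3 SD above the mean; inconclusive means above 25% in only one replicate; inactive means the rest.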
# Test: S. cerevisiae growth inhibition in permissive medium (OD615), pilot counter-assay for S. cerevisiae lifespan shortening project, permissive growth control (AID 705)
# Conditions: OD615, 24 h, at 10 µM, active compounds read high
# In short: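 Test system: Saccharomyces cerevisiae strain carrying genetically modified DeaD replicative-lifespan system; buffer or medium: SC raffinose/galactose permissive medium; dosing: one dose 10 µM, DMSO 0.25% final; times: 24 h exposure, 30 °C; measured by: OD at 615 nm; read-out basis: growth inhibition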
row,Structure (SMILES),growth inhibition
1,COc1ccc(NC(=O)N(Cc2ccc(C)cc2)Cc2ccccn2)c(OC)c1,-3.04%
2,COc1cc(C(=O)N2CCN(C(=O)C(Cc3cc(C)ccc3C)NC(C)=O)CC2)cc(OC)c1OC (stereo not given),-24.3%
3,O=C1C2CCCN2C(c2ccc(F)cc2)N1c1cccc(Cl)c1 (stereo not given),-1.56%
4,COc1cccc(NC(=O)c2ccncc2)c1,-9.44%
5,CC(=O)Nc1cc(-c2nn3c(C)nnc3s2)ccc1C,3.93%
6,O=C1CC(c2ccccc2)CC(O)=C1C=NCCN1CCNCC1 (stereo not given),-21.5%
7,O=C(NCc1ccc2c(c1)OCO2)c1cnc2n(c1=O)CCS2,-2.39%
8,COc1ccc(OC)c(CCNC(=O)C2CCN(c3nnc(-n4cccc4)s3)CC2)c1,-7.79%
9,COc1ccc(OCCSc2ncnc3nc[nH]c23)cc1,2.66%
10,CC(CCc1ccco1)NC(=O)Cn1nc(Cc2ccncc2)c2ccccc2c1=O (stereo not given),-0.065%
11,Cc1oc(-c2ccc(Cl)cc2)nc1CN1CCCC(C(=O)N2CCN(C(=O)c3ccco3)CC2)C1 (stereo not given),-8.52%
12,O=C(CC1(O)C(=O)Nc2ccccc21)c1ccccc1 (stereo not given),1.47%
13,c1cc(-c2nnc3n2CCC3)[nH]n1,1.95%
14,Cc1ccnc(SCCn2c(N3CCCCC3)nc3c2c(=O)[nH]c(=O)n3C)n1,-8.7%
15,CC(C)(C)c1ccc(OCC(=O)N2CCN(C=O)CC2)cc1,-6.68%
16,CCC(C)(c1ccc(C(=O)OC)s1)c1ccc(C(=O)OC)s1,-5.53%
17,CCOC(=O)N1CCC(NC(=O)CSCc2nc(-c3sccc3C)oc2C)CC1,-9.01%
18,CCc1cccc(Nc2cc(C)nc3ncnn23)c1,-5.35%
19,CC(=O)CCS(=O)(=O)c1ccc(C)c(C)c1,-1.55%
20,N=c1n(CCOc2ccccc2)c2ccccc2n1CCN1CCOCC1,-1.46%

row,Structure (SMILES),growth inhibition
1,COc1cccc2c(=O)c(C/C=C(/C)Cl)c(C)[nH]c12,-2.8%
2,COC(=O)C(C(=O)OC)C(C(=O)OC)C(C(=O)OC)C(=O)OC,-6.07%
3,CC1CCCCN1c1nnc(NC(=O)Cn2c(=O)oc3ccccc32)s1 (stereo not given),-4.21%
4,COc1cccc(-c2nnc(NC(=O)C3CCCCC3)o2)c1,-14%
5,COC(=O)c1ccsc1NC(=O)C1COc2ccccc2O1 (stereo not given),6.25%
6,Cc1cccc(Nc2ncnc3nc[nH]c23)c1C,-10.5%
7,O=C(CCc1ccccc1)N1CCN(CCO)CC1,-4.45%
8,CN1CCCN(Cc2ccccc2C(F)(F)F)CC1,1.78%
9,CC(=O)Nc1ccc(-c2cc(NC(C)=O)n(-c3ccccc3)n2)cc1,2.46%
10,CCCCCn1c(CCNC(=O)c2cccs2)nc2ccccc21,-9.44%
11,Cc1ccc2ccc(S(=O)(=O)n3nc(C)cc3C)cc2c1,-6.58%
12,CCOC(=O)Cc1csc(NC(=O)CN2C(=O)c3ccccc3S2(=O)=O)n1,-8.36%
13,O=C(NCc1ccccn1)c1ccc2ccccc2n1,4.58%
14,CCCc1ccc(Oc2c(-c3ccc(O)c(C)c3O)n[nH]c2C)cc1,93.6% (active)
15,COc1ccc(C(CNC(=O)C2CC(=O)N(Cc3ccc(C)cc3)C2)N(C)C)cc1 (stereo not given),-1.76%
16,CN(Cc1ccco1)C(=O)C(Cc1ccccc1)NS(=O)(=O)c1ccc2c(c1)CCC(=O)N2 (stereo not given),-11.9%
17,O=C(O)C1CCCCC1C(=O)NCc1cn2ccccc2n1 (stereo not given),-16.1%
18,CCN1CCN(CC(=O)Nc2ccccc2)C(=O)C1=O,-2.23%
19,Nc1c(S(=O)(=O)c2ccccc2)c2nc3ccccc3nc2n1Cc1ccco1,-25.5%
20,Cc1nc2ccccc2c2oc(C(=O)N3CCc4ccccc43)cc12,-11.5%

# Test: S. cerevisiae growth inhibition in restrictive medium, OD615, pilot screen, restrictive growth control, yeast lifespan reduction project (AID 706;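 active means growth inhibition above a set limit, 3 SD over mean compound inhibition, in both replicates, cut at about 43% in these data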;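 further: modified DeaD lifespan yeast strain shifted to restrictive glucose medium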)
# Conditions: OD615, 48 h, at 10 µM, active compounds read high
# In short: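 material = engineered S. cerevisiae DeaD strain | buffer or medium = glucose-based CSMM-D restrictive medium | dosing = one concentration, 10 µM final, 0.25% DMSO | schedule = 4 h pre-growth plus 48 h compound exposure, 30 °C | detection = OD615 absorbance reading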
row,Structure (SMILES),growth inhibition
1,COc1ccc(NC(=O)N(Cc2ccc(C)cc2)Cc2ccccn2)c(OC)c1,7.11%
2,COc1cc(C(=O)N2CCN(C(=O)C(Cc3cc(C)ccc3C)NC(C)=O)CC2)cc(OC)c1OC (stereo not given),-16.3%
3,O=C1C2CCCN2C(c2ccc(F)cc2)N1c1cccc(Cl)c1 (stereo not given),0.01%
4,COc1cccc(NC(=O)c2ccncc2)c1,-11%
5,CC(=O)Nc1cc(-c2nn3c(C)nnc3s2)ccc1C,1.4%
6,O=C1CC(c2ccccc2)CC(O)=C1C=NCCN1CCNCC1 (stereo not given),-14.2%
7,O=C(NCc1ccc2c(c1)OCO2)c1cnc2n(c1=O)CCS2,4.35%
8,COc1ccc(OC)c(CCNC(=O)C2CCN(c3nnc(-n4cccc4)s3)CC2)c1,-20.5%
9,COc1ccc(OCCSc2ncnc3nc[nH]c23)cc1,22.4%
10,CC(CCc1ccco1)NC(=O)Cn1nc(Cc2ccncc2)c2ccccc2c1=O (stereo not given),3.82%
11,Cc1oc(-c2ccc(Cl)cc2)nc1CN1CCCC(C(=O)N2CCN(C(=O)c3ccco3)CC2)C1 (stereo not given),-14.5%
12,O=C(CC1(O)C(=O)Nc2ccccc21)c1ccccc1 (stereo not given),-8.37%
13,c1cc(-c2nnc3n2CCC3)[nH]n1,-0.075%
14,Cc1ccnc(SCCn2c(N3CCCCC3)nc3c2c(=O)[nH]c(=O)n3C)n1,-5.05%
15,CC(C)(C)c1ccc(OCC(=O)N2CCN(C=O)CC2)cc1,-10.2%
16,CCC(C)(c1ccc(C(=O)OC)s1)c1ccc(C(=O)OC)s1,-2.49%
17,CCOC(=O)N1CCC(NC(=O)CSCc2nc(-c3sccc3C)oc2C)CC1,-10.5%
18,CCc1cccc(Nc2cc(C)nc3ncnn23)c1,-1.55%
19,CC(=O)CCS(=O)(=O)c1ccc(C)c(C)c1,-7.75%
20,N=c1n(CCOc2ccccc2)c2ccccc2n1CCN1CCOCC1,6.28%

row,Structure (SMILES),growth inhibition
1,COc1cccc2c(=O)c(C/C=C(/C)Cl)c(C)[nH]c12,5.71%
2,COC(=O)C(C(=O)OC)C(C(=O)OC)C(C(=O)OC)C(=O)OC,-6.78%
3,CC1CCCCN1c1nnc(NC(=O)Cn2c(=O)oc3ccccc32)s1 (stereo not given),-14.8%
4,COc1cccc(-c2nnc(NC(=O)C3CCCCC3)o2)c1,-2.06%
5,COC(=O)c1ccsc1NC(=O)C1COc2ccccc2O1 (stereo not given),8.76%
6,Cc1cccc(Nc2ncnc3nc[nH]c23)c1C,-8.69%
7,O=C(CCc1ccccc1)N1CCN(CCO)CC1,9.8%
8,CN1CCCN(Cc2ccccc2C(F)(F)F)CC1,1.52%
9,CC(=O)Nc1ccc(-c2cc(NC(C)=O)n(-c3ccccc3)n2)cc1,-0.26%
10,CCCCCn1c(CCNC(=O)c2cccs2)nc2ccccc21,-0.75%
11,Cc1ccc2ccc(S(=O)(=O)n3nc(C)cc3C)cc2c1,2.99%
12,CCOC(=O)Cc1csc(NC(=O)CN2C(=O)c3ccccc3S2(=O)=O)n1,-15%
13,O=C(NCc1ccccn1)c1ccc2ccccc2n1,-7.25%
14,CCCc1ccc(Oc2c(-c3ccc(O)c(C)c3O)n[nH]c2C)cc1,87.5% (active)
15,COc1ccc(C(CNC(=O)C2CC(=O)N(Cc3ccc(C)cc3)C2)N(C)C)cc1 (stereo not given),-7.34%
16,CN(Cc1ccco1)C(=O)C(Cc1ccccc1)NS(=O)(=O)c1ccc2c(c1)CCC(=O)N2 (stereo not given),-12.3%
17,O=C(O)C1CCCCC1C(=O)NCc1cn2ccccc2n1 (stereo not given),-10.5%
18,CCN1CCN(CC(=O)Nc2ccccc2)C(=O)C1=O,9.12%
19,Nc1c(S(=O)(=O)c2ccccc2)c2nc3ccccc3nc2n1Cc1ccco1,-16.2%
20,Cc1nc2ccccc2c2oc(C(=O)N3CCc4ccccc43)cc12,-16.6%
